Most compounds without a hit are left out; they make up all but 3.6% or so of the library.
HSF1 inhib – HSF1 inhibitors in luciferase reporter cells, primary screen, cell-based, NIH3T3, luminescence; NIH3T3-HGL HSE-luciferase, MG132-induced, luminescence 8 h; hits give low values; activity change, negative = inhibition, % at 7.5 µM (by protocol); hit rate 0.77% among 300,000;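 active = more than half of replicate wells show activity change below -50%, luminescence cut by over half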;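 note: luciferase reports HSF-1 transcriptional activity via heat shock element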
STAT3 act – IL-6 driven STAT3 reporter potentiators, primary screen, U3A cells, luciferase, luminescence, MLSCN library; activation (% of control), % at 5.6 µM; hit rate 0.91% among 190,000; IL-6 STAT3-luciferase reporter; 100% = signal with IL-6 EC80 alone;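 active = activation above the screen-wide mean of compound activation plus 3 SD, cut at about 130% in these data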
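Test system: STAT3-luciferase reporter U3A cells; Detection: reporter luminescence signal; Times: 1 h compound pre-exposure, 6 h IL-6 stimulation, 37 °C; Benchmarks: IL-6-only high control; Also added: IL-6 stimulus at 33 ng/mL final.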
PolyA inhibitor – polyadenylation inhibitors in yeast reporter cells, primary screen, luminescence, S. cerevisiae; S. cerevisiae SKY197-pL101 polyadenylation reporter, beta-gal luminescence; efflux-impaired pdr1/pdr3 knockout yeast; score 100 = 6 SD above DMSO; activity score, % at 12 µM; hit rate 0.02% among 300,000; AID 1875, 2009;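 active = lowest replicate activity score at least 50, where 100 means six control SD above control mean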;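 note: yeast exposed to compound for 9 h at 30 °C; higher score means more reporter readthrough which indicates perturbed polyadenylation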
AHR act – AHR activators, primary screen, cell-based, luminescence, luciferase reporter, human. activation, % at 5 µM. AID 2796, 2010. AHR-responsive luciferase reporter cells. hit rate 2.5% among 320,000; in the data active = activation above about 47%
Hsp70 activator – Hsp70 transcriptional activators, primary screen, cell-based, HeLa, Hsp70 promoter luciferase, luminescence, 10 µM | HeLa Hsp70 promoter luciferase reporter; scaled: vehicle 0, proteasome-inhibitor control 100% | activation, % at 10 µM | hit rate 0.04% among 200,000;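 active = activation above the mean across all tested compounds plus 3 SD, cutoff set per campaign, cut at about 5.5% in these data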
PERK inh – block of dimerizer-induced PERK translation repression, primary screen, PERK inhibitor project, CHO PERK-DD cells, SEAP luminescence, HTS | Eukaryotic translation initiation factor 2-alpha kinase 3 (Homo sapiens), Q9NZJ5 | CHO PERK-DD fusion, SEAP luminescence translation reporter | inhibition, % at 5.6 µM | hit rate 0.17% among 220,000 | AID 1416, 2008;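 active = inhibition above the mean inhibition of all tested compounds plus 3 SD, set separately per screening campaign, cut at about 2.9% in these data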;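 note: PERK kinase domain activated by AP20187 dimerizer at 100 nM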
AHR act cf – AHR activators, confirmation, cell-based, luminescence, luciferase reporter, human. shares compounds with AHR act. human cells, AHR-responsive luciferase reporter. hit rate 87% among 2,300. activation, % at 9 µM; in the data active = activation above about 49%;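 note: HepG2 hepatoma cells carrying a DRE-driven firefly luciferase reporter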
PXR counter – human PXR activators, counter-screen for AHR activator project, cell-based, luciferase luminescence | shares compounds with AHR act | hit rate 88% among 2,300 | cell-based PXR reporter | activation, % at 11.6 µM; in the data active = activation above about 11%;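 note: human hepatoma DPX-2 cells expressing full-length human PXR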
Target sequence (O75469 whole entry, looked up): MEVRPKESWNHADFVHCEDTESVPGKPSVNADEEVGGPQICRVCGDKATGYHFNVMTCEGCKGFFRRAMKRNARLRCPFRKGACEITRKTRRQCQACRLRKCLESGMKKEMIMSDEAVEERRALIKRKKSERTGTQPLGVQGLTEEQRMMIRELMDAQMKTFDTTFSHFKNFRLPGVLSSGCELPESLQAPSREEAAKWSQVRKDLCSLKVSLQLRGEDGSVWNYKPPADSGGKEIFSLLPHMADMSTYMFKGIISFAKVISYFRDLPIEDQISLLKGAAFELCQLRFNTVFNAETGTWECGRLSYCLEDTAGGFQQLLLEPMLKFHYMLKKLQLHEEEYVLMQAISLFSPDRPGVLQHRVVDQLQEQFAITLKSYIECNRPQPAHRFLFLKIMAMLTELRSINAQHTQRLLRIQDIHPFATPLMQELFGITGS
Of the large screens only hits and unclear results are named; the others gave an inactive call (follow-up assays come after a bar, where shown).

Cc1cccc(Nc2nc(-c3ccc(O)c(O)c3)cs2)n1	none (no result: STAT3 act, Hsp70 activator, PERK inh)
COc1ccc(C(=O)C2CCN(C(=O)Nc3ccccc3C)CC2)cc1	none (no result: STAT3 act, Hsp70 activator, PERK inh)
Cc1oc(-c2ccc3ccccc3c2)nc1CN(C)C(C)c1ccncn1 (stereo unspecified)	AHR act 115 | AHR act cf 98 | PXR counter 43
O=C(N/N=C/c1cn(-c2ccccc2)nc1-c1cccnc1)c1cccnc1	none
COCCN1Cc2c(sc(C)c2C)N(C(=O)c2ccccc2)C1	STAT3 act 137.5, AHR act 82.1 | AHR act cf 84.1 | PXR counter 38.5
C#Cc1ccc(CN2CCC(Oc3cc(C(=O)NC4CC4)ccc3OC)CC2)cc1	none (no result: STAT3 act, AHR act, Hsp70 activator, PERK inh)
COc1ccc(O)c(-c2cc(-c3ccccc3Cl)[nH]n2)c1	AHR act 124 (no result: STAT3 act, Hsp70 activator, PERK inh) | AHR act cf 273 | PXR counter 22
Cc1occc1C(=O)Nc1ccc2c(c1)OCO2	AHR act 124.8 | AHR act cf 50.8 | PXR counter 46.9
CCCn1c(O)c(N=NC(=O)c2ccco2)c2ccccc21	HSF1 inhib -55, AHR act 87 | AHR act cf 88 | PXR counter 50
Cn1nc(C(=O)Nc2nc3ccccc3[nH]2)c2ccccc2c1=O	AHR act 98 | AHR act cf 73 | PXR counter 19
O=C(CCNS(=O)(=O)c1ccc(Br)cc1)NCCCSc1ccccc1	none (no result: HSF1 inhib, STAT3 act, PolyA inhibitor, Hsp70 activator, PERK inh)
Nc1cc(C(=O)c2cccs2)ccc1Cl	none
COc1cccc(NC(=O)c2ccnc(N3CCC(C(=O)NCc4ccccc4OC)CC3)c2)c1	none (no result: STAT3 act, Hsp70 activator, PERK inh)
CCCN(CCC)S(=O)(=O)c1cccc(-c2csc(C)n2)c1	none (no result: STAT3 act, Hsp70 activator)
Cc1cnc(NC(=O)CCCc2nc3ccccc3s2)s1	AHR act 271 | AHR act cf inactive | PXR counter 134
CCOCCc1c(O)nc(SCC(=O)N2CCOCC2)[nH]c1=O	none (no result: STAT3 act, Hsp70 activator, PERK inh)
CC(=O)c1cc(F)ccc1OCC(=O)Nc1ccc2c(c1)OCO2	AHR act 94 (no result: HSF1 inhib, STAT3 act, PolyA inhibitor, Hsp70 activator, PERK inh) | AHR act cf 105 | PXR counter 29
O=Nc1c(-c2c(O)[nH]c3cc(Br)ccc23)[nH]c2ccccc12	AHR act 133.3 (no result: STAT3 act, Hsp70 activator, PERK inh) | AHR act cf 147.7 | PXR counter 22.3
CNC(=O)c1ccccc1Nc1ccc(SC(F)F)cc1	AHR act 113.3 (no result: STAT3 act, Hsp70 activator, PERK inh) | AHR act cf 96.6 | PXR counter 22.7
Cc1ccccc1-n1nc2c(c1NC(=O)COc1ccc(Cl)cc1)CS(=O)C2 (stereo unspecified)	none
Cc1ccc2[nH]c3c(=O)n4c(nc3c2c1)SCC4	AHR act 123.2 | AHR act cf 149.9 | PXR counter 31.2
CC(=O)c1sc(-c2ccc(Cl)cc2)nc1C	none
[S-]c1nnc(-c2ccc(Br)cc2)n1-c1ccccc1.[Zn+2]	none (no result: STAT3 act, Hsp70 activator, PERK inh)
O=C(CNC(=O)c1ccccc1F)N/N=C/c1cn[nH]c1-c1ccccc1	AHR act 140 | AHR act cf 92 | PXR counter 19
COc1ccccc1NC(=O)CCCCCN1C(=O)c2cccc3cccc(c23)C1=O	AHR act 85.5 (no result: STAT3 act, Hsp70 activator, PERK inh) | AHR act cf inactive | PXR counter 55.5
Clc1ccc(Cl)c(-c2nn3c(COc4ccccc4)nnc3s2)c1	none
COc1ccc(NC(=O)c2ccco2)cc1NC(=O)c1ccccc1F	AHR act 87 (no result: STAT3 act, Hsp70 activator, PERK inh) | AHR act cf 95 | PXR counter 12
CN(C)S(=O)(=O)c1cccc(C(=O)N=C2N=C3C=CC(Cl)=CN3Cc3ccccc32)c1	AHR act 97 (no result: STAT3 act, Hsp70 activator) | AHR act cf 50 | PXR counter 32
N=c1n(CCN2CCOCC2)c2ccccc2n1CC(=O)c1cccc([N+](=O)[O-])c1	AHR act 133.7 (no result: STAT3 act, Hsp70 activator, PERK inh) | AHR act cf 148.4 | PXR counter 86.7
Cc1ccn(CC(=O)N2CCCC(N3CCN(c4ccc(F)cc4)CC3)C2)n1 (stereo unspecified)	none (no result: STAT3 act, AHR act, Hsp70 activator, PERK inh)
O=C(Nc1cccc(Cl)c1)c1cccnn1	AHR act 109 (no result: STAT3 act, Hsp70 activator, PERK inh) | AHR act cf 82
Cc1ccc2oc(-c3cccc(N)c3)nc2c1	AHR act 110 | AHR act cf 107 | PXR counter 10
CCS(=O)(=O)N1CCC(NC(=O)C(Cc2cccc(OC)c2OC)NC(C)=O)CC1 (stereo unspecified)	none (no result: STAT3 act, AHR act, Hsp70 activator, PERK inh)
O=C1c2ccccc2C(=O)c2c1cccc2N(CCO)CCO	AHR act 131 (no result: STAT3 act, Hsp70 activator, PERK inh) | AHR act cf inactive | PXR counter inactive
COCC(=O)Nc1nnc(-c2cccs2)s1	AHR act 81 | AHR act cf 94
CC(=O)c1c(C)nc(-c2ccc(Cl)cc2)nc1N=CN(C)C	AHR act 89.7 | AHR act cf 97.9 | PXR counter 34.6
COC(=O)c1cc(C(=O)Nc2nnc(C3CC3)s2)cc([N+](=O)[O-])c1	AHR act 81 | AHR act cf 83
CN1CC(C(=O)Nc2ccc(F)c(Cl)c2)CC1=O (stereo unspecified)	none (no result: STAT3 act, Hsp70 activator, PERK inh)
O=C(Nc1cccc(C(=O)Nc2ccc(Br)cc2)c1)c1ccccc1	AHR act 89.1 (no result: STAT3 act, Hsp70 activator, PERK inh) | AHR act cf inactive | PXR counter 22.5
CN(C)CCNC(=O)c1sc2nc(-c3ccccc3)cc(C(F)(F)F)c2c1N	AHR act 91 (no result: STAT3 act, Hsp70 activator, PERK inh) | AHR act cf 100 | PXR counter 11
COc1cc(C)ccc1OCc1cc(C(=O)N2CCN(C)C[C@@H]2c2ccccc2)no1	none (no result: STAT3 act, Hsp70 activator, PERK inh)
COc1ccc(C(=O)NC(=S)NCc2cccnc2)cc1OC	none
CC1CCCC(C)N1/N=C/C=C/c1ccccc1[N+](=O)[O-] (stereo unspecified)	AHR act 84 | AHR act cf 109 | PXR counter 67
CC(CNC(=O)c1ccccc1Cl)c1ccccc1 (stereo unspecified)	none (no result: STAT3 act, Hsp70 activator, PERK inh)
COc1ccc(CCN2CC(C(=O)N3CCSCC3)CCC2=O)cc1 (stereo unspecified)	none (no result: STAT3 act, Hsp70 activator, PERK inh)
COc1cccc(CNC(=O)Cc2ccc(S(=O)(=O)N3CCOCC3)s2)c1	none (no result: STAT3 act, Hsp70 activator, PERK inh)
O=C(CC1Nc2cccc3cccc(c23)NC1=O)Nc1ccc(F)cc1 (stereo unspecified)	AHR act 98 | AHR act cf 104 | PXR counter 92
Cc1ccc2[nH]c(=O)c(-c3nc4cc(C)ccn4c3NCc3ccco3)cc2c1	AHR act 88 | AHR act cf 75 | PXR counter 39
Cc1ccc(OCC(=O)N/N=C/c2cccnc2)cc1	none (no result: STAT3 act, Hsp70 activator, PERK inh)

High-throughput results from PubChem.
